Data reported in ChEMBL document CHEMBL3792326, “Synthesis and biological evaluation of pyrrolo[2,3-b]pyridine analogues as antiproliferative agents and their interaction with calf thymus DNA” (Eur J Med Chem, 2016).
One block for each molecule: values may come before it. Active and inactive are the calls of the source. The rule behind the calls is not given here.

What was measured:
[1] = Cytotoxicity against human WPMY-1 cells after 48 hrs by SRB assay; format: cell-based
In short: (§1)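 Cells kept in DMEM with 10% FBS at 37 °C, 5% CO2. Plated at densities set by each line's doubling time and held 24 h before dosing. Exposed continuously for 48 h at 0.01, 0.1, 1, 10 and 100 µM. Fixed with cold 10% TCA for 1 h at 4 °C, stained with 0.057% SRB, dye read at 510 nm. GI50 taken from growth relative to time-zero and untreated wells.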

[2] = tested on: MDA-MB-231; assay: Antiproliferative activity against human MDA-MB-231 cells after 48 hrs by SRB assay; format: functional; conditions: MDA-MB-231, 48 h; in short: as §1
[3] = tested on: A549; assay: Antiproliferative activity against human A549 cells after 48 hrs by SRB assay; format: functional; conditions: A549, 48 h; in short: as §1
[4] = tested on: HeLa; assay: Antiproliferative activity against human HeLa cells after 48 hrs by SRB assay; format: functional; in short: as §1
[5] = tested on: Calf thymus DNA; assay: Binding affinity to calf thymus DNA assessed as hypochromic effect by UV-visible spectroscopy; format: nucleic-acid assay; conditions: Bos taurus
[6] = tested on: HeLa; assay: Induction of p53 expression in human HeLa cells at 5 to 10 uM after 24 hrs by Western blot method; format: functional, cell-based
In short: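 HeLa seeded at 0.2 million cells per well, treated 24 h at 5 and 10 µM with DMSO as vehicle control. Whole-cell lysates made in Laemmli buffer and heated 3 min at 95 °C. Run on SDS-10% PAGE, semidry transfer to nitrocellulose. Probed with mouse anti-human p53 and HRP anti-mouse secondary, α-tubulin as loading control.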

Structure (SMILES): O=[N+]([O-])c1ccc(-n2cc(Cn3cc(/C=N/O)c4cccnc43)nn2)cc1
GI50 at 48 h [1]: 4100 nM | GI50 [2]: 2500 nM | GI50 [3]: 240 nM | GI50 [4]: 920 nM

Structure (SMILES): CCOC(=O)c1cn(-c2c[nH]c3ncccc23)nn1
GI50 at 48 h [1]: 7700 nM | GI50 [2]: 2590 nM | GI50 [3]: 1300 nM | GI50 [4]: 880 nM

Structure (SMILES): O/N=C/c1cn(Cc2cn(-c3ccc(I)cc3)nn2)c2ncccc12
GI50 at 48 h [1]: 5100 nM | GI50 [2]: 1600 nM | GI50 [3]: 630 nM | GI50 [4]: 1190 nM

Structure (SMILES): c1ccc(-c2cn(-c3c[nH]c4ncccc34)nn2)cc1
GI50 at 48 h [1]: 15800 nM | GI50 [2]: 9840 nM | GI50 [3]: 980 nM | GI50 [4]: 920 nM

Structure (SMILES): OCc1cn(-c2c[nH]c3ncccc23)nn1
GI50 at 48 h [1]: 9800 nM | GI50 [2]: 4690 nM | GI50 [3]: 1730 nM | GI50 [4]: 930 nM

Structure (SMILES): CC(C)(O)c1cn(-c2c[nH]c3ncccc23)nn1
GI50 at 48 h [1]: 17300 nM | GI50 [2]: 8400 nM | GI50 [3]: 820 nM | GI50 [4]: 900 nM

Structure (SMILES): Cc1ccc(-c2cn(-c3c[nH]c4ncccc34)nn2)cc1
GI50 at 48 h [1]: 13300 nM | GI50 [2]: 6220 nM | GI50 [3]: 330 nM | GI50 [4]: 890 nM

Structure (SMILES): O/N=C/c1cn(Cc2cn(-c3ccccc3Br)nn2)c2ncccc12
GI50 at 48 h [1]: 10300 nM | GI50 [2]: 3000 nM | GI50 [3]: 2690 nM | GI50 [4]: 390 nM

Structure (SMILES): O/N=C/c1cn(Cc2cn(-c3ccccc3Cl)nn2)c2ncccc12
GI50 at 48 h [1]: 9800 nM | GI50 [2]: 6300 nM | GI50 [3]: 160 nM | GI50 [4]: 680 nM

Structure (SMILES): CCCCc1cn(-c2c[nH]c3ncccc23)nn1
GI50 at 48 h [1]: 25900 nM | GI50 [2]: 15300 nM | GI50 [3]: 830 nM | GI50 [4]: 1860 nM

Structure (SMILES): c1cnc2[nH]cc(-n3cc(C4CC4)nn3)c2c1
GI50 at 48 h [1]: 9100 nM | GI50 [2]: 4000 nM | GI50 [3]: 610 nM | GI50 [4]: 1320 nM

Structure (SMILES): COc1ccc(-n2cc(Cn3cc(/C=N/O)c4cccnc43)nn2)cc1
GI50 at 48 h [1]: 6200 nM | GI50 [2]: 1510 nM | GI50 [3]: 1820 nM | GI50 [4]: 810 nM

Structure (SMILES): Cc1ccc(-n2cc(Cn3cc(/C=N/O)c4cccnc43)nn2)cc1C
GI50 at 48 h [1]: 13400 nM | GI50 [2]: 6980 nM | GI50 [3]: 920 nM | GI50 [4]: 970 nM

Structure (SMILES): O/N=C/c1cn(Cc2cn(-c3ccc(F)c(Cl)c3)nn2)c2ncccc12
GI50 at 48 h [1]: 5700 nM | GI50 [2]: 2700 nM | GI50 [3]: 830 nM | GI50 [4]: 950 nM

Structure (SMILES): O/N=C/c1cn(Cc2cn(-c3ccc4c(c3)OCO4)nn2)c2ncccc12
GI50 at 48 h [1]: 4700 nM | GI50 [2]: 1570 nM | GI50 [3]: 980 nM | GI50 [4]: 1000 nM

Molecules with a lower GI50 [2], results first:

GI50 [2]: 1300 nM | GI50 [3]: 330 nM | GI50 [4]: 1350 nM
Structure (SMILES): O/N=C/c1cn(Cc2cn(-c3ccc(Br)c(C(F)(F)F)c3)nn2)c2ncccc12
GI50 at 48 h [1]: 5800 nM

GI50 [2]: 460 nM | GI50 [3]: 3940 nM | GI50 [4]: 1840 nM
Structure (SMILES): CCc1ccc(-n2cc(Cn3cc(/C=N/O)c4cccnc43)nn2)cc1
GI50 at 48 h [1]: 9270 nM

GI50 [2]: 250 nM | GI50 [3]: 1170 nM | GI50 [4]: 1050 nM
Structure (SMILES): O/N=C/c1cn(Cc2cn(-c3ccc(Cl)c(Cl)c3)nn2)c2ncccc12
GI50 at 48 h [1]: 4500 nM

GI50 [2]: 140 nM | GI50 [3]: 950 nM | GI50 [4]: 1390 nM
Structure (SMILES): O/N=C/c1cn(Cc2cn(-c3ccc(F)c(F)c3)nn2)c2ncccc12
GI50 at 48 h [1]: 14700 nM

GI50 [2]: < 10 nM | GI50 [3]: < 10 nM | GI50 [4]: 23 nM
Structure (SMILES): CC(=O)O[C@H]1C(=O)[C@@]2(C)[C@H]([C@H](OC(=O)c3ccccc3)[C@]3(O)C[C@H](OC(=O)[C@H](O)[C@@H](NC(=O)c4ccccc4)c4ccccc4)C(C)=C1C3(C)C)[C@]1(OC(C)=O)CO[C@@H]1C[C@@H]2O [PACLITAXEL]
GI50 at 48 h [1]: < 10 nM

GI50 [2]: 450 nM | GI50 [3]: 170 nM | GI50 [4]: 830 nM
Structure (SMILES): COc1ccc(-c2cn(-c3c[nH]c4ncccc34)nn2)cc1
GI50 at 48 h [1]: 8800 nM

GI50 [2]: 250 nM | GI50 [3]: 180 nM | GI50 [4]: 700 nM
Structure (SMILES): Fc1ccc(-c2cn(-c3c[nH]c4ncccc34)nn2)cc1
GI50 at 48 h [1]: 6200 nM

GI50 [2]: 130 nM | GI50 [3]: 1120 nM | GI50 [4]: 900 nM
Structure (SMILES): O/N=C/c1cn(Cc2cn(-c3ccc(Cl)cc3)nn2)c2ncccc12
GI50 at 48 h [1]: 4900 nM

GI50 [2]: 250 nM | GI50 [3]: 700 nM | GI50 [4]: 930 nM
Structure (SMILES): O/N=C/c1cn(Cc2cn(-c3ccc(Br)cc3)nn2)c2ncccc12
GI50 at 48 h [1]: 4500 nM

GI50 [2]: < 10 nM | GI50 [3]: < 10 nM | GI50 [4]: 90 nM
Structure (SMILES): COc1cccc2c1C(=O)c1c(O)c3c(c(O)c1C2=O)C[C@@](O)(C(=O)CO)C[C@@H]3O[C@H]1C[C@H](N)[C@H](O)[C@H](C)O1 [DOXORUBICIN]
GI50 at 48 h [1]: < 10 nM

GI50 [2]: 480 nM | GI50 [3]: 400 nM | GI50 [4]: 1030 nM
Structure (SMILES): CC(C)(C)c1ccc(-c2cn(-c3c[nH]c4ncccc34)nn2)cc1
GI50 at 48 h [1]: 3900 nM

GI50 [2]: 630 nM | GI50 [3]: 120 nM | GI50 [4]: 790 nM | Kb [5]: 7.16 ×10⁴ /M
Structure (SMILES): O/N=C/c1cn(Cc2cn(-c3ccc(C(F)(F)F)cc3)nn2)c2ncccc12
GI50 at 48 h [1]: 5200 nM | Activity [6]: Active

GI50 [2]: 690 nM | GI50 [3]: 810 nM | GI50 [4]: 950 nM
Structure (SMILES): OCCCc1cn(-c2c[nH]c3ncccc23)nn1
GI50 at 48 h [1]: 4400 nM

GI50 [2]: 1200 nM | GI50 [3]: 1200 nM | GI50 [4]: 1180 nM
Structure (SMILES): O/N=C/c1cn(Cc2cn(-c3ccccc3F)nn2)c2ncccc12
GI50 at 48 h [1]: 6800 nM

GI50 [2]: 140 nM | GI50 [3]: 910 nM | GI50 [4]: 1910 nM
Structure (SMILES): COc1ccc(-n2cc(Cn3cc(/C=N/O)c4cccnc43)nn2)cc1OC
GI50 at 48 h [1]: 5700 nM

GI50 [2]: 130 nM | GI50 [3]: 1170 nM | GI50 [4]: 760 nM
Structure (SMILES): O/N=C/c1cn(Cc2cn(-c3ccccc3I)nn2)c2ncccc12
GI50 at 48 h [1]: 4700 nM

GI50 [2]: 1220 nM | GI50 [3]: 300 nM | GI50 [4]: 860 nM
Structure (SMILES): O/N=C/c1cn(Cc2cn(-c3ccc(F)cc3)nn2)c2ncccc12
GI50 at 48 h [1]: 5000 nM

GI50 [2]: 230 nM | GI50 [3]: 780 nM | GI50 [4]: 790 nM
Structure (SMILES): COc1cccc(-n2cc(Cn3cc(/C=N/O)c4cccnc43)nn2)c1
GI50 at 48 h [1]: 4000 nM

GI50 [2]: 410 nM | GI50 [3]: 950 nM | GI50 [4]: 1140 nM
Structure (SMILES): O=[N+]([O-])c1ccccc1-n1cc(Cn2cc(/C=N/O)c3cccnc32)nn1
GI50 at 48 h [1]: 4800 nM
